IEC-6 cytotox = counter-screen for KLF5 inhibitors: cytotoxicity in IEC-6 cells | IEC-6 cytotoxicity, luminescence viability | inhibition, % at 5 µM | actives 0.78% (n = 290,000) | AID 1825
MT stabilizer = stabilizes microtubules in HeLa cells; HeLa tubulin immunostaining HCS, 24 h; share of cells brighter than vehicle mean+2SD; % tubulin-high responders, % at 10 µM; actives 0.83% (n = 200,000); AID 2205;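 active = plate Z-score above 3 for both tubulin-high and condensed-nucleus cell shares, with cell loss under 80%, at 10 µM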;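 note: anti alpha tubulin signal scored within the nucleus-defined area of each cell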
BaF3 parental = counter-screen for JAK2V617F inhibitors: parental Ba/F3 viability inhibitors | CellTiter-Glo ATP luminescence | inhibition, % at 5.6 µM | actives 1.1% (n = 220,000) | AID 1486;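 active = inhibition above a per-campaign cutoff, the mean inhibition of all tested compounds plus 3 SD, cut at about 27% in these data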
KLF5 inh = kruppel-like factor 5 inhibition | DLD-1 KLF5 promoter-luciferase reporter, luminescence | inhibition, % at 5 µM | actives 0.23% (n = 290,000);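 active = inhibition above a per-plate limit of that plate's mean compound inhibition plus 3 SD, cut at about 60% in these data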;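 note: higher means less KLF5 promoter-driven luciferase light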
Ba/F3 V617F tox = loss of viability in JAK2V617F-driven Ba/F3 cells; Ba/F3 EpoR-JAK2V617F viability, ATP luminescence; inhibition, % at 5.6 µM; actives 1.1% (n = 220,000);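 active = inhibition above the campaign mean plus 3 SD over all tested compounds, cut at about 24% in these data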;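 note: cytokine-independent growth of Ba/F3 cells driven by EpoR plus mutant JAK2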
bCat nuc transl = modulators of beta-catenin nuclear translocation; nuclear translocation activity, % at 5 µM; actives 0.3% (n = 190,000); AID 1665; HeLa beta-catenin nuclear translocation, immunofluorescence imaging;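 active = nuclear translocation activity above 50% at 5 µM, with a well cell count of 50 or more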;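 note: per-cell ratio of nuclear to cytoplasmic median beta-catenin stain intensity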
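Signal – beta-catenin immunofluorescence imaging with DAPI · Test system – human HeLa cell line · Dosing – 5 µM primary single dose, 0.1% DMSO, 0.02–20 µM confirmation series · Measure – % activation, nuclear-to-cytoplasmic median beta-catenin signal ratio per cell · Incubation – 24 h compound exposure at 37°C, 5% CO2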
IEC-6 cytotox cf = confirmation of cytotoxic compounds in rat IEC-6 intestinal epithelial cells; shares compounds with IEC-6 cytotox; actives 63% (n = 1,900); IEC-6 rat intestinal epithelial viability, luminescence; inhibition, % at 5 µM
Hits are given with their value; 0 = inactive; - = not tested or not shown. In the library only some 2.1% were active in any assay of this set; here they are far more common. Cut-off read from the data, not from the text of the source, unless noted: active = inhibition above about 22%; inactive = the rest.

SMILES	IEC-6 cytotox	MT stabilizer	BaF3 parental	KLF5 inh	Ba/F3 V617F tox	bCat nuc transl	IEC-6 cytotox cf
CN(C)S(=O)(=O)c1ccc(NC(=O)N2CCN(c3cccc(C(F)(F)F)c3)CC2)cc1	0	0	0	0	0	0	-
Cc1onc(-c2c(F)cccc2Cl)c1C(=O)NCc1ccc2c(c1)OCO2	0	-	-	0	-	-	-
COc1ccc(N2C(N)=NC(N)=NC2(C)C)cc1	53.0	0	98.8	0	98.0	0	0
Nc1nonc1-n1nnc(C(=O)N/N=C/c2cc(Br)ccc2O)c1CNc1ccccc1	39.2	-	-	0	-	-	41.1
CC(=O)Nc1ccc(NC(=O)c2nc(S(=O)(=O)Cc3cccc(C)c3)ncc2Cl)cc1	36	-	-	0	-	-	0
Cc1nc(Nc2ccc(Cl)cc2)c(C#N)c(=O)[nH]1	0	-	-	0	-	-	-
O=C(NCCN1CCCCC1)Nc1ccc(F)cc1F	0	-	-	0	-	-	-
Cc1nc([N+](=O)[O-])c(Sc2nc3ccccc3[nH]2)n1Cc1ccccc1	0	0	0	0	0	0	-
O=C(CCc1ccccc1)Nc1ncc2c(n1)CCCC2=O	0	0	0	0	0	0	-
CCc1ccc(OCC(=O)NNC(=S)NC(=O)C2CC2)c(Br)c1	30.3	-	-	0	-	-	0
CSc1ncc(Cl)c(C(=O)Nc2ccc(C)c(C)c2)n1	0	-	-	0	-	-	-
CCOc1ccc(N2Cc3ccccc3C2)cc1	0	0	0	0	0	0	-
CCCN(CC1CC1)C(=O)COC(=O)c1ccc2c(c1)C(=O)N(c1ccc(OCC)cc1)C2=O	0	0	0	0	0	0	-
Cc1ccc(Nc2nc(=O)c3cccnc3s2)c(Br)c1	65.4	-	48.2	0	50.8	0	41.8
COc1ccc(-n2c(C)cc(C(=O)NC3CCCCC3)c2C)cc1	0	0	0	0	0	0	-
COC(=O)c1ccc(CSc2nnc(CS(=O)Cc3ccc(Br)cc3)n2-c2ccccc2)cc1 (configuration not stated)	0	0	0	0	0	0	-
COc1cc(C(=O)Nc2ccccn2)cc(OC)c1OC	0	0	0	0	0	0	-
O=C(O)c1ccccc1Nc1ccccc1C(=O)O	0	0	0	0	0	-	-
CCOC(=O)c1[nH]c(C)c(/C(O)=C2\C(=O)C(=O)N(CCN(C)C)C2c2ccc(C)o2)c1C (configuration not stated)	25.3	0	0	0	0	0	0
Cn1nc([N+](=O)[O-])nc1Sc1nnc(-c2ccccc2)o1	68	0	76	0	92	0	68
COc1ccc(-c2ccnc(-c3ccncc3)n2)cc1	30	-	0	0	0	0	0
C/C(=N/Nc1ccc([N+](=O)[O-])cc1)c1c[nH]c2ccccc12	24.3	-	-	0	-	-	22.4
CC(=O)Nc1cc[n+](C(C)C(=O)c2ccccc2)cc1 (configuration not stated)	0	-	-	0	-	-	-
CCC[C@@H](CNC)NC[C@H](Cc1ccccc1)NCCCCc1ccccc1	24	-	-	0	-	-	101
CCN1/C(=C\c2ccc3cc(C)ccc3[n+]2CC)Sc2cc(C)c(C)cc21	37	0	71	0	100	0	28
SMILES	IEC-6 cytotox	MT stabilizer	BaF3 parental	KLF5 inh	Ba/F3 V617F tox	bCat nuc transl	IEC-6 cytotox cf
COc1ccc(C2=Nn3c(nnc3-c3ccccc3OC)SC2)cc1OC	92	16	89	0	93	58	72
Cc1ccc(-c2cnc(C3CC3)o2)cc1S(=O)(=O)Nc1ccccc1	38	-	-	0	-	-	47
Cc1ccc(S(=O)(=O)N2CCCC(C(=O)NNCC(=O)Nc3cc(F)ccc3F)C2)cc1 (configuration not stated)	0	0	0	0	0	0	-
N#Cc1cc2c(cc1NC(=O)CCn1cnnn1)OCO2	0	-	-	0	-	-	-
COc1cc(/C=N/NC(=O)c2nc(-c3ccccc3)n(-c3ccccc3)n2)ccc1O	0	0	0	0	0	0	-
CCOc1ccc(N(Cc2cc3cc(OC)ccc3[nH]c2=O)C(=O)C2CCCO2)cc1 (configuration not stated)	0	0	0	0	0	0	-
CCCC(=O)NC(c1ccccc1)c1ccc2cccnc2c1O (configuration not stated)	42	-	-	89	-	-	66
CCC[C@@H](CN[C@@H](CNC)C(C)C)NCCCCc1ccccc1	44	-	-	0	-	-	66
CC1=[N+](C)N(c2ccccc2)C(=O)C1N=C/C=C/c1ccccc1 (configuration not stated)	0	-	0	0	0	0	-
CCN(Cc1ccccc1)C(=O)c1oc2ccc(C)cc2c1C	0	-	-	0	-	-	-
COc1cccc2c1O/C(=N\O)C(C(=O)Nc1ccc(C)cc1)C2 (configuration not stated)	52	-	-	0	-	-	33
CCOc1ccc(S(=O)(=O)NCc2ccncc2)cc1NC(=O)c1ccccc1F	0	-	-	0	-	-	-
COc1ccc(-c2ccnc(-c3ccc(O)cc3)n2)cc1	69	0	59	0	79	64	60
Cc1cccc(-n2ccc(=O)c(C(=O)Nc3ccc(S(=O)(=O)N4CCOCC4)cc3)n2)c1	0	-	-	0	-	-	-
Cc1nnc(N/N=C/c2c(Cl)cccc2Cl)n1N	101.8	-	0	0	0	0	0
COc1ccc(-c2noc(-c3cccs3)n2)cc1OC	0	-	0	0	0	0	-
O=C1c2cccc3cccc(c23)C(=O)N1Cc1cccnc1	0	-	0	0	0	0	-
COc1ccccc1NC(=O)c1nnn(CC(=O)Nc2ccccc2)c1N	0	0	0	0	0	0	-
O=C(OCn1ncc(Br)c(Br)c1=O)c1ccc(F)cc1	36	0	93	0	85	0	62
O=C(c1ccc2c(c1)N(Cc1ccccc1)C(=O)CS2)N1CCOCC1	0	0	0	0	0	0	-
CCOC(=O)c1c(C)[nH]c(C(=O)COC(=O)c2ccc(O)cc2O)c1C	0	-	0	0	0	0	-
Cc1ccc(S(=O)(=O)c2ncccc2[N+](=O)[O-])cc1	101	-	-	0	-	-	0
COc1cc(NC(=O)c2noc(C)c2[N+](=O)[O-])c(OC)cc1Cl	64.4	-	-	0	-	-	0
Cc1ccc(-n2c(C)nnc2SC(C)C(=O)N2CCCC2)cc1 (configuration not stated)	0	-	-	0	-	-	-
Oc1ccc(Br)cc1CNc1cccc2cccnc12	44	-	-	0	-	-	0
SMILES	IEC-6 cytotox	MT stabilizer	BaF3 parental	KLF5 inh	Ba/F3 V617F tox	bCat nuc transl	IEC-6 cytotox cf
COc1ccc(N=C/C=C2\C=C(c3ccccc3)OC(C)(C)O2)cc1	0	0	0	0	0	-	-
COc1ccc(C(=O)N/N=C/c2ccccc2OC(=O)c2ccccc2)cc1	93.8	-	-	0	-	-	0
CC1(C)N=C(N)N=C(N)N1c1cccc(C(=O)O)c1	36.8	0	0	0	0	0	0
COc1ccc(-n2c(C)cc(/C=N/Nc3nnc(C)n3N)c2C)cc1	100.2	0	0	0	0	0	0
Cc1ccc(-c2ocnc2C(=O)Nc2ccccc2NC(=O)c2ccccn2)cc1	27	-	-	0	-	-	0
CC(=O)C1=C(O)CC(c2ccccc2)CC1=NCCc1c(C)[nH]c2ccc(C)cc12 (configuration not stated)	0	0	0	0	0	0	-
CC(=O)Nc1ccc(NC2=CC(=O)c3ccccc3C2=O)cc1	97.0	-	-	0	-	-	0
CCOC(=O)/C(C#N)=C/c1cc2ccccc2nc1Cl	0	0	0	0	0	-	-

Screens: PubChem, several laboratories
